18 compounds from ChEMBL document CHEMBL1955776, “Synthesis and biological evaluation of sulfonyl acrylonitriles as novel inhibitors to peritoneal carcinomatosis” (Bioorg Med Chem Lett, 2012) can be followed below.

The structures appear in SMILES notation. The source made the active and inactive calls. No cut-off for these calls is given here.

The nature of data set [1]: Antitumor activity against human SU86 cells co-cultured with mesothelial cell monolayers using D-luciferin as substrate at 10 uM by firefly luciferase reporter gene assay relative to control. It is filed as functional. The method in brief:
(§1)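 Luciferase-tagged cancer cells were treated in suspension at a final 10 μM, then overlaid on confluent mesothelial monolayers. Adherent surviving cells were read by D-luciferin bioluminescence, taken as living cell number. Efficacy = luminescence with analog / luminescence with DMSO; mean ± SEM, n = 3.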
(Reporter assays use an easily measured gene product as a stand-in for the process of interest.)

Data set [2] relates to BXPC-3. In words: Antitumor activity against human BxPC3 cells co-cultured with mesothelial cell monolayers using D-luciferin as substrate at 10 uM by firefly luciferase reporter gene assay relative to control. It is filed as functional. The method in brief: as §1
In data set [3] the test system is SK-OV-3. In words: Antitumor activity against human SKOV3 cells co-cultured with mesothelial cell monolayers using D-luciferin as substrate at 10 uM by firefly luciferase reporter gene assay relative to control. It is filed as functional. In short, it runs like this:
as §1

The subject of data set [4] is A2780. In words: Antitumor activity against human A2780 cells co-cultured with mesothelial cell monolayers using D-luciferin as substrate at 10 uM by firefly luciferase reporter gene assay relative to control. It is filed as functional. In short, it runs like this:
as §1

Data set [5] concerns A2780. In words: Antitumor activity against human A2780 cells co-cultured with mesothelial cell monolayers by firefly luciferase reporter gene assay. It is filed as functional, cell-based. In short, it runs like this: (§2)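 Co-culture implantation model: cancer cells carrying a constitutive firefly luciferase plasmid were held in suspension with analog, then overlaid on confluent mesothelial cell monolayers. Cells that adhered and survived were read by bioluminescence with D-luciferin. IC50 values came from concentration–response runs and are reported as mean ± SEM.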

The subject of the next data set is Mus musculus. In words: Toxicity in human A2780 cells xenografted nu/nu mouse at 5 mg/kg, ip administered every 3 days for 14 days. The data set is classed as organism-based. The arrangement: dose 5 mg/kg, route intraperitoneal. As to conditions: in vivo. The method in brief:
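Body weight was followed in athymic female nu/nu mice carrying IP A2780-luc cells and given 5 mg/kg IP in 4:1 PEG400:EtOH, starting 4 h before cell injection and repeated every three days over 14 days.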
Background: A xenograft is tissue or cells of one species grown in another, often human tumour cells in immunodeficient mice.

The subject of data set [6] is SK-OV-3. In words: Antitumor activity against human SKOV3 cells co-cultured with mesothelial cell monolayers by firefly luciferase reporter gene assay. It is filed as functional, cell-based. In short, it runs like this:
as §2

Data set [7] can be described thus: Antitumor activity against human SU86 cells co-cultured with mesothelial cell monolayers by firefly luciferase reporter gene assay. It is filed as functional, cell-based. The method in brief: as §2
For data set [8], the system named is SK-OV-3. In words: Induction of apoptosis in human SKOV3 cells co-cultured with mesothelial cell monolayers assessed as PARP cleavage at 7.5 uM after 5 hrs by Western blot analysis. It is filed as functional, cell-based. (A western blot detects proteins with antibodies after separation by electrophoresis.)
For data set [9], the system named is BXPC-3. In words: Antitumor activity against human BxPC3 cells co-cultured with mesothelial cell monolayers by firefly luciferase reporter gene assay. The data set is classed as functional, cell-based. In short, it runs like this: as §2
Data set [10] relates to A2780. In words: Antitumor activity against human A2780 cells xenografted in nu/nu mouse peritoneal carcinomatosis model assessed as inhibition of intraperitoneal implantation at 5 mg/kg, ip administered every 3 days for 14 days by luciferase reporter gene assay. The data set is classed as functional, organism-based. The arrangement: dose 5 mg/kg. The method in brief: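 Athymic 5-week-old female nu/nu mice were randomized to 5 mg/kg drug IP or an equal volume of vehicle (4:1 PEG400:EtOH), given 4 h before IP injection of 1.5 × 10^6 A2780-luc cells, then every three days for 14 days. Implants were imaged weekly by bioluminescence after IP D-luciferin. Day-14 abdominal signal was compared with vehicle controls.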

In data set [11] the target is CASP8 and FADD-like apoptosis regulator (Homo sapiens) (UniProt O15519). In words: Inhibition of cFLIP-L in human BxPC3 cells assessed as restoration of death receptor signaling-mediated apoptosis. It is filed as cell-based. As to conditions: BXPC-3.
Sequence of CASP8 and FADD-like apoptosis regulator (Homo sapiens) (O15519 whole entry, looked up): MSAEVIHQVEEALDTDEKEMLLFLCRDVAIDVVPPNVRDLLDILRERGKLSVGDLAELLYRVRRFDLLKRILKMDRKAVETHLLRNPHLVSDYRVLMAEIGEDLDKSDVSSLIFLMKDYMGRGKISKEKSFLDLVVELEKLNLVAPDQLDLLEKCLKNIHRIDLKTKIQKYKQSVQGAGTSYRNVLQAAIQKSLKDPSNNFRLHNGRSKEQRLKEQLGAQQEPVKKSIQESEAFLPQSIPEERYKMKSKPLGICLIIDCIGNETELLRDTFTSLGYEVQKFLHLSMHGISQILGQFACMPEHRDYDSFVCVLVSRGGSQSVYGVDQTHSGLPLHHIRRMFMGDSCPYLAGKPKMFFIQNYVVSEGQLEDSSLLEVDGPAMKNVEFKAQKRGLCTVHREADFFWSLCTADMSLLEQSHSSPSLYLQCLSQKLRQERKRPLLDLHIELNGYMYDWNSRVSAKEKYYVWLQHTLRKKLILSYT
For data set [12] the target is unchanged. In words: Inhibition of cFLIP-L in human A2780 cells assessed as restoration of death receptor signaling-mediated apoptosis. The data set is classed as cell-based.
Data set [13] shares this target. In words: Inhibition of cFLIP-L in human SU86 cells assessed as restoration of death receptor signaling-mediated apoptosis. The data set is classed as cell-based.
For data set [14] the target is unchanged. In words: Inhibition of cFLIP-L in human SKOV3 cells assessed as restoration of death receptor signaling-mediated apoptosis. The data set is classed as cell-based. The conditions noted are these: SK-OV-3.

Turning to `CN1CCN(C(=O)C(C)(C)c2ccc(S(=O)(=O)/C=C/C#N)cc2)CC1`, the Ratio in [1] worked out at 0.95; in the data set with BXPC-3 [2] it was 0.98; in the data set with SK-OV-3 [3], 1.09; in the data set with A2780 [4], 0.95.
On to `CC(C)(C(=O)N1CCCCC1)c1ccc(S(=O)(=O)/C=C/C#N)cc1`, for which the Ratio in data set [1] turned out to be 0.51; with BXPC-3 [2] it was 0.25; with SK-OV-3 [3], 0.51; in the data set with A2780 [4], 0.08.
Turning to `CC(C)(C(=O)NCc1ccccn1)c1ccc(S(=O)(=O)/C=C/C#N)cc1`, the Ratio is on record as 0.29 in [1], 0.24 with BXPC-3 [2], 0.47 in the data set on SK-OV-3 [3] and 0.05 in the data set on A2780 [4].
Taken in the same sequence, the figures for `CC(C)(C(=O)O)c1ccc(S(=O)(=O)/C=C/C#N)cc1` were 0.89, 0.92, 1.07 and 1.08.
On to `C#CCNC(=O)C(C)(C)c1ccc(S(=O)(=O)/C=C/C#N)cc1`, for which the Ratio in [1] is 0.65; in the data set with BXPC-3 [2] it was 0.64; in the data set on SK-OV-3 [3], 0.93; in the data set on A2780 [4], 0.63.
As to `C/C=C/S(=O)(=O)c1ccc(C(C)(C)C)cc1`, the Ratio in [1] is 0.99; with BXPC-3 [2] it was 0.99; with SK-OV-3 [3], 1.08; in the data set on A2780 [4], 1.15.
For `CC(C)CNC(=O)C(C)(C)c1ccc(S(=O)(=O)/C=C/C#N)cc1`, the half-maximal inhibitory concentration (IC50) in the data set on A2780 [5] was 3.3 µM; with SK-OV-3 [6], 12.9 µM; in [7], 7.6 µM; in the data set on BXPC-3 [9], 4.2 µM. The Activity entry with Mus musculus is “Non-toxic”. For the same compound, the Ratio in data set [1] worked out at 0.29; in the data set with BXPC-3 [2] it was 0.24; in the data set with SK-OV-3 [3] it was 0.47; with A2780 [4] it was 0.05. Besides, in the data set on SK-OV-3 [8], the result was Active. Also, the inhibition entry in the data set with A2780 [10] is “Active”.
On to `CC(C)(C)c1ccc(S(=O)(=O)/C=C/C#N)cc1` [BAY-11-7085], for which the inhibition result (in data set [11]; in data set [12]; in [13]; in data set [14]; with A2780 [10]) was “Active” each time. Also, the IC50 with A2780 [5] worked out at 2.6 µM; in the data set on SK-OV-3 [6], 7.6 µM; in data set [7], 5.9 µM; with BXPC-3 [9], 3.7 µM. Further, in the data set on Mus musculus, the Activity result was “Non-toxic”. Further, the Ratio in data set [1] is given as 0.13; with BXPC-3 [2], 0.07; in the data set on SK-OV-3 [3] it was 0.32; with A2780 [4], 0.04. The outcome in the data set with SK-OV-3 [8] was Active.
Turning to `CC(C)(C)c1ccc(S(=O)(=O)/C=C/C(N)=O)cc1`, the Ratio in data set [1] worked out at 0.59; in the data set on BXPC-3 [2] it was 0.44; with SK-OV-3 [3], 0.5; in the data set on A2780 [4] it was 0.77.
Consider `C=CS(=O)(=O)c1ccc(C(C)(C)C)cc1`, for which the Ratio in data set [1] came out at 0.8; in the data set on BXPC-3 [2], 0.84; with SK-OV-3 [3], 1.05; in the data set with A2780 [4], 1.16.
With `CC(C)(C)c1ccc(S(=O)(=O)/C=C/c2ccccc2)cc1`, the Ratio turned out to be 0.97 in [1], 1.01 in the data set with BXPC-3 [2], 1.17 in the data set on SK-OV-3 [3] and 1.13 with A2780 [4].
In the case of `COc1cccc(NC(=O)C(C)(C)c2ccc(S(=O)(=O)/C=C/C#N)cc2)c1`, the IC50 stood at 2.4 µM in the data set on A2780 [5], 10.9 µM in the data set with SK-OV-3 [6], 7.3 µM in data set [7] and 4.1 µM with BXPC-3 [9]. Also, the Ratio in data set [1] is 0.65; in the data set with BXPC-3 [2] it was 0.62; with SK-OV-3 [3], 0.98; with A2780 [4], 0.55. In addition, the result in the data set with SK-OV-3 [8] was Active.
On to `CC(C)(C(=O)Nc1ccccc1)c1ccc(S(=O)(=O)/C=C/C#N)cc1`, for which the IC50 with A2780 [5] was 2.7 µM; in the data set with SK-OV-3 [6] it was 9.9 µM; in [7], 7.5 µM; in the data set with BXPC-3 [9], 4.1 µM. Also, the Activity result with Mus musculus is on record as “Non-toxic”. Moreover, the Ratio in data set [1] is recorded as 0.52; in the data set on BXPC-3 [2], 0.22; in the data set on SK-OV-3 [3], 0.55; in the data set with A2780 [4], 0.17. The result with SK-OV-3 [8] was Active. Besides, the inhibition result with A2780 [10] is “Active”.
For `CC(C)(C)c1ccc(S/C=C/C#N)cc1`, in the data set with Mus musculus, the Activity result is “Non-toxic”. In addition, the Ratio in data set [1] was determined as 1.03; with BXPC-3 [2], 1.08; in the data set on SK-OV-3 [3], 0.92; in the data set on A2780 [4], 1.06. In the data set with A2780 [10], the inhibition result is “inactive”.
For `CC(C)(C(=O)N1CCOCC1)c1ccc(S(=O)(=O)/C=C/C#N)cc1`, the Ratio in [1] was found to be 0.94; in the data set with BXPC-3 [2], 0.85; with SK-OV-3 [3], 1.01; with A2780 [4], 0.66.
The matching figures for `CC(C)(C(=O)NC1CCCCC1)c1ccc(S(=O)(=O)/C=C/C#N)cc1`: 0.43, 0.22, 0.6 and 0.2.
For the compound `CC(C)(C(=O)NCc1ccc(Cl)cc1)c1ccc(S(=O)(=O)/C=C/C#N)cc1`, the IC50 is 3.4 µM in the data set with A2780 [5], 11.4 µM in the data set with SK-OV-3 [6], 8.7 µM in [7] and 4.1 µM in the data set on BXPC-3 [9]. Also, the Ratio was determined as 0.43 in data set [1], 0.27 in the data set on BXPC-3 [2], 0.63 in the data set on SK-OV-3 [3] and 0.15 in the data set with A2780 [4]. Also, the result with SK-OV-3 [8] was Active.
As to `CCOC(=O)/C=C/S(=O)(=O)c1ccc(C(C)(C)C)cc1`, the Ratio in data set [1] worked out at 0.52; in the data set on BXPC-3 [2], 0.2; in the data set with SK-OV-3 [3], 0.67; in the data set with A2780 [4] it was 0.39.

A word on the IC50: it is the point on the concentration scale where inhibition reaches its midpoint. A high value points to weaker potency in that assay.
